Screening results deposited in PubChem by several laboratories.
Exocytosis inh = blocks lytic granule exocytosis. TALL-104 LAMP-1 surface exposure, flow cytometry; cells stimulated with thapsigargin and PMA. inhibition, % at 10 µM. actives 0.66% (n = 360,000). AID 651702;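 active means inhibition above about 55%, limit read from the data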
Beta2AR agonist = human beta-2 adrenergic receptor agonism by FAP. Am2.2-beta2AR cells, FAP receptor internalization, flow cytometry. AID 504454. actives 0.43% (n = 340,000). response, % (concentration not given with the values). P07550;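 active means response above a set limit, near 3 SD of response in nonfluorescent compounds, cut at about 42% in these data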
Target sequence (P07550 whole entry, looked up): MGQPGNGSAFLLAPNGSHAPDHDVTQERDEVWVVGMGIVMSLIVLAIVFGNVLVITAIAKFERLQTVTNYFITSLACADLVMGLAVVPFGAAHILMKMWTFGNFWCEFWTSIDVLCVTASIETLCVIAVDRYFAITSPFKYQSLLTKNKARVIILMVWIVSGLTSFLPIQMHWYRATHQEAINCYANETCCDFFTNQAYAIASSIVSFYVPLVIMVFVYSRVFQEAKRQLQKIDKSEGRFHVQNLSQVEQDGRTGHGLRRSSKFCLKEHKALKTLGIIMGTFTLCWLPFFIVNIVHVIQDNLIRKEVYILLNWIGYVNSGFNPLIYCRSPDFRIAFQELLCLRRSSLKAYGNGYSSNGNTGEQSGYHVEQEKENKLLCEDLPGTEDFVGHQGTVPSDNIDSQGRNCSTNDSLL
rCAG binder = binds r(CAG) RNA repeats | AID 651821 | actives 1.3% (n = 370,000) | inhibition, % at 3 µM | r(CAG) RNA repeat, TO-PRO-1 dye displacement fluorescence;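 active means inhibition above the plate cutoff, the mean of all test compounds on that plate plus 3 SD, cut at about 35% in these data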;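 further: higher means more dye released from RNA so lower well fluorescence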
T cell modulator = T cell immune modulators affecting CD8 T cell-vesicle binding; actives 0.068% (n = 330,000); response (vesicle binding), % at 7 µM; 2C CD8+ T cell-vesicle binding, flow cytometry; stronger effect = lower value;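 active means response, share of CD8 T cells binding vesicles, and their 90th percentile fluorescence all below set limits, cut at about 80% in these data, passing the limit was not always enough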;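 further: values below 100% mean blocked vesicle binding to the CD8+ T cells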
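Assay system: 2C TCR transgenic mouse naive CD8+ T cells, MACS-purified | Read-out: CD8+ gate FL2 mean fluorescence as % of same-row positive control | Signal: High-throughput flow cytometry with anti-B7-1 and anti-CD8 staining | Timing: Binding step 1.5 h, 37 °C, antibody labelling 20 min, ice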
V-ATPase pH = yeast V-ATPase proton transport regulation by pHLuorin; AID 504577; response, % at 10 µM; S. cerevisiae, pHLuorin cytosolic pH fluorescence; actives 0.37% (n = 350,000); in the data active means response mostly above about 7.3%, no sharp cut-off; inactive means mostly below about 5.4%; further: actives read high
MPTP block = permeability transition pore inhibition. isolated mouse mitochondria, Ca2+ swelling absorbance, 30 min. inhibition, % at 10 µM. actives 1.4% (n = 360,000);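 active means inhibition of 50% or more, scaled per plate between neutral and stimulator controls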
rCAG bind conf = r(CAG) RNA repeat binding, confirmation | shares compounds with rCAG binder | TO-PRO-1 dye displacement fluorescence | inhibition, % at 3 µM | actives 70% (n = 4,300);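 active means inhibition above a per-plate cutoff, the mean inhibition of sample wells plus 3 SD, cut at about 35% in these data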;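 further: loss of TO-PRO-1 fluorescence as compound displaces dye from 1x1 AA loop RNA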
DNA CAG counter = counter-screen for rCAG RNA binders: DNA CAG dye complex inhibitors; shares compounds with rCAG binder; d(CAG) DNA oligo TO-PRO-1 dye displacement, fluorescence; inhibition, % at 3 µM; actives 94% (n = 4,300);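 active means inhibition above its plate's cutoff, the mean test-well inhibition plus 3 SD, cut at about 4.8% in these data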;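 further: hits displace the dye from DNA and so lower well fluorescence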
Of the large screens only hits and unclear results are named; the others gave an inactive call (follow-up assays come after a bar, where shown). The list is not random: actives were taken first. Their share in the collection is about 3.8%.

Cc1nc2ccc(NC(=O)c3ccc(Cl)c([N+](=O)[O-])c3)cc2s1	none
CC(=O)c1cccc(NC(=O)NC2CCCCCCC2)c1	none
CC(=O)NS(=O)(=O)c1ccc(NC(=O)c2cc(-c3ccc(C)c(C)c3)nc3ccccc23)cc1	rCAG binder 77 | rCAG bind conf 71 | DNA CAG counter 37
COc1cccc(C2NC(=S)NC(C)=C2C(C)=O)c1 (stereo not drawn)	none (no result: Exocytosis inh, Beta2AR agonist, T cell modulator, V-ATPase pH, MPTP block)
O=C(c1cc(COc2cccc(C(F)(F)F)c2)on1)N1CCCC1	none (no result: Beta2AR agonist, T cell modulator)
O=C(O)c1ccccc1-c1ccccc1C(=O)Nc1ccc2oc(=O)c3ccccc3c2c1	rCAG binder 51 (no result: Beta2AR agonist, T cell modulator) | rCAG bind conf 51 | DNA CAG counter 14
CC(C)(C)c1ccc(OC(=O)Nc2ccc(O)c(C(=O)O)c2)cc1	rCAG binder 54 | rCAG bind conf 37 | DNA CAG counter 11
C=C1c2cccc(O)c2C(=O)C2C(=O)[C@]3(O)C(=O)C(C(N)=O)C(=O)[C@@H](N(C)C)[C@@H]3[C@@H](O)[C@H]12 (stereo partly drawn)	rCAG binder 84.9 | rCAG bind conf inactive | DNA CAG counter 10.4
Cc1cc(NS(=O)(=O)c2ccc(NC(=O)/C=C/c3c(F)cccc3Cl)cc2)nc(C)n1	rCAG binder 43 | rCAG bind conf inactive | DNA CAG counter 8.7
CCC(=O)OCCCN1C(=O)CCC12CCC(C)CC2 (stereo not drawn)	none (no result: Exocytosis inh, Beta2AR agonist, T cell modulator, V-ATPase pH, MPTP block)
COc1ccccc1OCC(=O)NNC(=O)CCCC(=O)NNC(=O)COc1ccccc1OC	none
CCOC(=O)C1C(O)=CC(=O)CC1c1ccccc1 (stereo not drawn)	none
Cc1ccc(S(=O)(=O)Nc2nc(C)c(C(=O)NNS(=O)(=O)c3cc(C)ccc3C)s2)cc1	rCAG binder 54.3 | rCAG bind conf 59.2 | DNA CAG counter 21.8
Cc1cc(C)c2nc3sc(=Cc4ccc(-c5ccccc5C(=O)O)o4)c(=O)n3c2c1	none (no result: Beta2AR agonist, T cell modulator, V-ATPase pH)
C=CCN1[C@H](C)COc2cc(F)ccc2S1(=O)=O	none (no result: Exocytosis inh, Beta2AR agonist, T cell modulator, V-ATPase pH, MPTP block)
COc1ccc(/C=N/NC(=O)c2sc(C)nc2C)cc1	none
CN(CCCC(=O)N1CCN(c2ncccn2)CC1)S(=O)(=O)c1ccc(F)cc1	none
COc1ccc(CN2CCC(CNC(=O)NC(C)C)CC2)cc1	none (no result: Exocytosis inh, Beta2AR agonist, T cell modulator, V-ATPase pH, MPTP block)
CCCCCCCCN1[C@@H](CC(=O)O)c2ccc(C(F)(F)F)cc2S1(=O)=O	rCAG binder 52 | rCAG bind conf inactive | DNA CAG counter inactive
O=C(CCCN1C(=O)/C(=C/c2cccs2)SC1=S)Nc1ccc(C(=O)O)cc1	rCAG binder 42 | rCAG bind conf 39 | DNA CAG counter 7.8
COP(=O)(O)CCOCCC(CC(C)C)NC(=O)OCc1ccccc1 (stereo not drawn)	none (no result: Exocytosis inh, Beta2AR agonist, T cell modulator, V-ATPase pH, MPTP block)
Cc1cc(NS(=O)(=O)c2ccc(NC(=O)c3oc4ccccc4c3C)cc2)no1	rCAG binder 41 | rCAG bind conf 41 | DNA CAG counter 11
O=C(O)c1ccc(Nc2nc(-c3ccccc3)nc3ccccc23)cc1	rCAG binder 36.6 | rCAG bind conf inactive | DNA CAG counter 5.5
CCCC(=O)Nc1sc(-c2ccccc2)c(-c2ccccc2)c1C(=O)O	rCAG binder 41 | rCAG bind conf inactive | DNA CAG counter inactive
CNC(=O)c1nc(C)c(C2(C)CC(c3cccc([N+](=O)[O-])c3)=NO2)s1 (stereo not drawn)	none
Cc1cc(NS(=O)(=O)c2ccc(NC(=O)CCCOc3cccc(C)c3C)cc2)no1	rCAG binder 63 | rCAG bind conf 62 | DNA CAG counter 17
O=C(O)c1cccc(N2C(=O)/C(=C/c3ccc(SCc4ccc(Cl)cc4)o3)SC2=S)c1	rCAG binder 67 (no result: T cell modulator) | rCAG bind conf 88 | DNA CAG counter 61
